From ChEMBL document CHEMBL1143007, “Synthesis and evaluation of 4/5-hydroxy-2,3-diaryl(substituted)-cyclopent-2-en-1-ones as cis-restricted analogues of combretastatin A-4 as novel anticancer agents” (J Med Chem, 2007)
≈ marks a conversion by molar mass, not a printed value.

Columns and labels:
[1] = tested on: L132; test: Cytotoxicity against human L132 cells after 72 hrs by MTT assay; format: cell-based
Outline: (§1)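 MTT assay. Cells seeded at 5000-10 000 per well and incubated at 37 °C in CO₂ with compound at 1-100 µg/mL in triplicate wells for 72 h, then MTT added. Absorbance read at 540 nm; % cytotoxicity = 100 × (1 − treated/control). IC50 obtained by nonlinear regression; NA means IC50 above 100 µg/mL.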

[2] = tested on: HEK293; test: Cytotoxicity against human HEK293 cells after 72 hrs by MTT assay; format: cell-based; outline: as §1
[3] = tested on: MIA PaCa-2; test: Cytotoxicity against human MiaPaCa2 cells after 72 hrs by MTT assay; format: cell-based; outline: as §1
[4] = Cytotoxicity against human PA1 cells after 72 hrs by MTT assay; format: cell-based, PA-1; outline: as §1
[5] = Cytotoxicity against human ECV304 cells after 72 hrs by MTT assay; format: cell-based, ECV-304; outline: as §1
[6] = Cytotoxicity against human Hep2 cells after 72 hrs by MTT assay; format: cell-based, HEp-2; outline: as §1
[7] = tested on: KB; test: Cytotoxicity against human KB cells after 72 hrs by MTT assay; format: cell-based; outline: as §1
[8] = tested on: DU-145; test: Cytotoxicity against human DU145 cells after 72 hrs by MTT assay; format: cell-based; outline: as §1
[9] = tested on: HT-29; test: Cytotoxicity against human HT29 cells after 72 hrs by MTT assay; format: cell-based; outline: as §1
[10] = Homo sapiens, L132, 72 h, read-out: IC50
[11] = Homo sapiens, HEK293, 72 h, read-out: IC50
[12] = Homo sapiens, MIA PaCa-2, 72 h, read-out: IC50
[13] = Homo sapiens, PA-1, 72 h, read-out: IC50
[14] = Homo sapiens, ECV-304, 72 h, read-out: IC50
[15] = Homo sapiens, HEp-2, 72 h, read-out: IC50
[16] = Homo sapiens, KB, 72 h, read-out: IC50
[17] = Homo sapiens, DU-145, 72 h, read-out: IC50
[18] = Homo sapiens, HT-29, 72 h, read-out: IC50

SMILES	IC50 [1, 10] [µg/mL]	IC50 [2, 11] [µg/mL]	IC50 [3, 12] [µg/mL]	IC50 [4, 13] [µg/mL]	IC50 [5, 14] [µg/mL]	IC50 [6, 15] [µg/mL]	IC50 [7, 16] [µg/mL]	IC50 [8, 17] [µg/mL]	IC50 [9, 18] [µg/mL]	IC50 ([1]; l132) [µg/mL]	IC50 ([2]; hek293) [µg/mL]	IC50 ([3]; mia paca-2) [µg/mL]	IC50 ([4]; pa-1) [µg/mL]	IC50 ([5]; ecv-304) [µg/mL]	IC50 ([6]; hep-2) [µg/mL]	IC50 ([7]; kb) [µg/mL]	IC50 ([8]; du-145) [µg/mL]	IC50 ([9]; ht-29) [µg/mL]
COc1cc(C2=C(c3cc(C)c(OC)c(C)c3)C(OC(C)=O)C/C2=N/O)cc(OC)c1OC (centres undefined)	> 100	> 100	> 100	> 100	> 100	> 100	> 100	> 100	> 100									
COc1ccc(C2=C(c3cc(OC)c(OC)c(OC)c3)CC(O)C2=O)cc1[N+](=O)[O-] (centres undefined)	> 100	> 100	> 100	> 100	> 100	> 100	> 100	> 100	> 100									
COc1ccc(C2=C(c3cc(OC)c(OC)c(OC)c3)C(=O)C(OC(C)=O)C2)cc1Cl (centres undefined)	< 1	60 (≈ 134 µM)	24 (≈ 53.7 µM)	> 100	3.5 (≈ 7.83 µM)	< 1	64 (≈ 143 µM)	64 (≈ 143 µM)	< 1									
COc1ccc(C2=C(c3cc(OC)c(OC)c(OC)c3)C(=O)C(O)C2)cc1OC(C)C (centres undefined)	> 100	> 100	> 100	> 100	> 100	> 100	> 100	> 100	> 100									
CC(=O)OC1C/C(=N/O)C(c2ccccc2)=C1c1ccccc1 (centres undefined)	> 100	92.3 (≈ 300 µM)	4.5 (≈ 14.6 µM)	> 100	> 100	> 100	9 (≈ 29.3 µM)	> 100	> 100									
COc1ccc(C2=C(c3cc(OC)c(OC)c(OC)c3)C(=O)C(OC(C)=O)C2)cc1O (centres undefined)	6 (≈ 14 µM)	92 (≈ 215 µM)	18.5 (≈ 43.2 µM)	6 (≈ 14 µM)	> 100	> 100	35 (≈ 81.7 µM)	> 100	< 1									
COc1ccc(OC)c(C2=C(c3cc(OC)c(OC)c(OC)c3)C(=O)CC2O[Si](C)(C)C(C)(C)C)c1 (centres undefined)	100 (≈ 194 µM)	9.5 (≈ 18.5 µM)	> 100	17 (≈ 33 µM)	6.5 (≈ 12.6 µM)	19 (≈ 36.9 µM)	10 (≈ 19.4 µM)	100 (≈ 194 µM)	5 (≈ 9.71 µM)									
COc1ccc(C2=C(c3cc(OC)c(OC)c(OC)c3)/C(=N\O)CC2OC(C)=O)cc1 (stereo in doubt; 22)										20 (≈ 46.8 µM)	32 (≈ 74.9 µM)	1 (≈ 2.34 µM)	20 (≈ 46.8 µM)	4 (≈ 9.36 µM)	3 (≈ 7.02 µM)	5 (≈ 11.7 µM)	20 (≈ 46.8 µM)	1.5 (≈ 3.51 µM)
COc1ccc(C2=C(c3cc(OC)c(OC)c(OC)c3)/C(=N\O)C(O)C2)cc1OC(C)C (centres undefined)	75 (≈ 169 µM)	36.8 (≈ 82.9 µM)	98 (≈ 221 µM)	61 (≈ 138 µM)	96 (≈ 216 µM)	40 (≈ 90.2 µM)	95 (≈ 214 µM)	81 (≈ 183 µM)	69 (≈ 156 µM)									
COC(=O)c1cc(C2=C(c3cc(OC)c(OC)c(OC)c3)C(=O)CC2O[Si](C)(C)C(C)(C)C)ccc1OC (centres undefined)	> 100	> 100	> 100	> 100	> 100	> 100	> 100	> 100	> 100									
COc1cc(C2=C(c3ccc(SC)cc3)CC(O)/C2=N/O)cc(OC)c1OC (centres undefined)	> 100	27 (≈ 67.3 µM)	40 (≈ 99.6 µM)	25.3 (≈ 63 µM)	57 (≈ 142 µM)	< 1	15 (≈ 37.4 µM)	2.5 (≈ 6.23 µM)	36 (≈ 89.7 µM)									
COc1ccc(C2=C(c3cc(OC)c(OC)c(OC)c3)/C(=N\O)C(OC(C)=O)C2)cc1Cl (centres undefined)	< 1	32 (≈ 69.3 µM)	10 (≈ 21.6 µM)	37.5 (≈ 81.2 µM)	8 (≈ 17.3 µM)	< 1	50 (≈ 108 µM)	17 (≈ 36.8 µM)	< 1									
COc1ccc(C2=C(c3cc(OC)c(OC)c(OC)c3)C(=O)CC2O)cc1 (centres undefined)	10 (≈ 27 µM)	10 (≈ 27 µM)	> 100	3.38 (≈ 9.13 µM)	> 100	> 100		18.7 (≈ 50.5 µM)	15 (≈ 40.5 µM)									
COc1ccc(C2=C(c3cc(OC)c(OC)c(OC)c3)C(=O)C(OC(C)=O)C2)cc1OC(C)C (centres undefined)	> 100	> 100	> 100	> 100	> 100	> 100	> 100	> 100	> 100									
C=CCOc1cc(C2=C(c3cc(OC)c(OC)c(OC)c3)C(=O)C(O)C2)ccc1OC (centres undefined)	> 100	> 100	> 100	> 100	> 100	> 100	> 100	> 100	> 100									
COc1cc(C2=C(c3ccc(OCC(=O)[O-])cc3)C(O)CC2=O)cc(OC)c1OC.[Na+] (centres undefined)		> 100	> 100			> 100	> 100	> 100										
COc1ccc(C2=C(c3cc(OC)c(OC)c(OC)c3)C(=O)C(O)C2)cc1NC(=O)c1ccccc1 (centres undefined)	> 100	> 100	> 100	> 100	> 100	> 100	> 100	> 100	> 100									
COc1ccc(C2=C(c3cc(OC)c(OC)c(OC)c3)/C(=N\O)CC2O[Si](C)(C)C(C)(C)C)cc1OC (centres undefined)	60 (≈ 113 µM)	70 (≈ 132 µM)	15 (≈ 28.3 µM)		36 (≈ 68 µM)	32 (≈ 60.4 µM)	15 (≈ 28.3 µM)	60 (≈ 113 µM)	20 (≈ 37.8 µM)									
COc1ccc(C2=C(c3cc(OC)c(OC)c(OC)c3)C(=O)CC2O[Si](C)(C)C(C)(C)C)cc1OC (centres undefined)	> 100	> 100	> 100	> 100	> 100	> 100	> 100	> 100	> 100									
COc1ccc(C2=C(c3cc(OC)c(OC)c(OC)c3)/C(=N\O)CC2OC(C)=O)cc1O (centres undefined)	< 1	> 6.06	< 1	< 1	> 100	> 100	< 1	23 (≈ 51.9 µM)	< 1									
COc1ccc(C2=C(c3cc(OC)c(OC)c(OC)c3)CC(O)C2=O)cc1N (centres undefined)	54 (≈ 140 µM)	> 100	> 100	20 (≈ 51.9 µM)	> 100	16 (≈ 41.5 µM)	< 1	41 (≈ 106 µM)	< 1									
C=CCOc1cc(C2=C(c3cc(OC)c(OC)c(OC)c3)/C(=N\O)C(O)C2)ccc1OC (centres undefined)	> 100	> 100	> 100	> 100	> 100	> 100	> 100	> 100	> 100									
COc1cc(C2=C(c3ccccc3)C(O[Si](C)(C)C(C)(C)C)CC2=O)cc(OC)c1OC (centres undefined)	> 100	> 100	> 100	> 100	> 100	> 100	> 100	> 100	> 100									
COc1ccc(C2=C(c3cc(OC)c(OC)c(OC)c3)/C(=N\O)C(O)C2)cc1O (centres undefined)	81 (≈ 202 µM)	> 100	> 100	26 (≈ 64.8 µM)	> 100	20 (≈ 49.8 µM)	90 (≈ 224 µM)	10 (≈ 24.9 µM)	69 (≈ 172 µM)									
COc1ccc(C2=C(c3cc(OC)c(OC)c(OC)c3)C(=O)CC2O)cc1O (centres undefined)	< 1	> 100	> 100	< 1	> 100	< 1	< 1	8 (≈ 20.7 µM)	< 1									
COc1ccc(C2=C(c3cc(OC)c(OC)c(OC)c3)/C(=N\O)CC2O)cc1 (centres undefined)	11 (≈ 28.5 µM)	> 100	> 100	2.35 (≈ 6.1 µM)	> 100	> 100		34.2 (≈ 88.9 µM)	15 (≈ 38.9 µM)									
COc1ccc(C2=C(c3cc(OC)c(OC)c(OC)c3)C(=O)C(OC(C)=O)C2)cc1 (centres undefined)	> 100		< 1	< 1	18 (≈ 43.6 µM)	18 (≈ 43.6 µM)	72 (≈ 175 µM)	> 100	< 1									
COc1ccc(C2=C(c3cc(OC)c(OC)c(OC)c3)C(=O)C(OC(C)=O)C2)cc1NC=O (centres undefined)	2 (≈ 4.39 µM)	4.16 (≈ 9.13 µM)	2 (≈ 4.39 µM)	5 (≈ 11 µM)		3.27 (≈ 7.18 µM)	8 (≈ 17.6 µM)	> 100	< 1									
COc1ccc(C2=C(c3cc(OC)c(OC)c(OC)c3)/C(=N\O)C(OC(C)=O)C2)cc1 (centres undefined)		25.6 (≈ 59.9 µM)	< 1	< 1	> 100	100 (≈ 234 µM)	69 (≈ 161 µM)	> 100	1 (≈ 2.34 µM)									
COc1cc(C2=C(c3cc(C)c(OC)c(C)c3)C(O[Si](C)(C)C(C)(C)C)CC2=O)cc(OC)c1OC (centres undefined)	> 100	29 (≈ 56.6 µM)		32 (≈ 62.4 µM)	15 (≈ 29.3 µM)	26 (≈ 50.7 µM)	40 (≈ 78 µM)	> 100	10 (≈ 19.5 µM)									
